According to PubChem BioAssay:
The source made the active and inactive calls.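 Rule for the calls, unless noted: active = viability at or below 10% of carrier control in both of two separate runs; inconclusive = viability at or below 10% in only one of the two runs; inactive = the rest.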

Columns and labels:
[1] = SK-BR-3 cell growth inhibitors, pilot screen, 24 h, human (AID 572); settings: SK-BR-3 viability, CellTiter-Glo luminescence, at 10 µM, stronger effect = lower value;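 note: compound exposure lasted between 18 and 24 h rather than exactly 24 h; 100% = carrier-treated control wells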
[2] = HUVEC growth inhibition – cell-based, human, primary screen (AID 575;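 active = viability at or below 30% in both replicate assays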;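 note: 100% = median of untreated cell wells with 0.1% DMSO on each plate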); settings: HUVEC proliferation, CellTiter-Glo luminescence, 72 h; at 10 µM; stronger effect = lower value
Procedure, shortened: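 material = primary HUVEC, no more than 12 passages | input = 1250 cells per well | controls = vehicle and MePR control wells | measured by = CTG luminescence | times = 72 h compound incubation | format = collagen-coated 384-well format | read-out = % viability vs DMSO wells | doses = single 10 µM dose, 0.1% DMSO, from 5x medium stock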

[3] = growth inhibitors of H69AR lung tumor, primary screen, human, duplicate replicates (AID 580;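 active = viability at or under a set limit in both replicates, limit being median viability minus 3 SD, cut at about 48% in these data, passing the limit was not always enough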;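 note: 100% = mean luminescence of untreated wells and 0% = no signal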); settings: H69AR lung tumor cells viability, ATP luminescence, 72 h; at 10 µM; stronger effect = lower value
[4] = reversal of MRP1-mediated doxorubicin resistance, pilot screen, H69AR cells, doxorubicin co-treatment (AID 601;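 active = viability loss from added drug above about 55%, and viability with drug at most 40%, in both replicates, limit read from the data, passing the limit was not always enough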); settings: CellTiter-Glo, 72 h, at 10 µM; for differential viability (reversal): stronger effect = higher value
[5] = 384-well plate pilot, post-Golgi transport modulator project, inhibition of yeast transport mutant growth (AID 636; in the data active = inhibition above about 31%); settings: absorbance 615 nm, about 18 h, stronger effect = higher value
[6] = growth suppression of yeast trafficking mutant, preliminary HTS, modulators of trafficking downstream of Golgi apparatus project, 1536-format plate, OD 615 nm (AID 637; in the data active = inhibition above about 30%); settings: yeast transport mutant growth, absorbance 615 nm, 18 h; stronger effect = higher value
[7] = H69AR cells + 2 uM doxorubicin, measured here: viability with 2 uM doxorubicin, stronger effect = lower value
[8] = H69AR cells, compound alone cytotoxicity

Row | Compound | viability [1] | viability [2] | viability [3] | differential viability (reversal) ([4]; H69AR cells + 2 uM doxorubicin) | viability [4, 7] [%] | viability [4, 8] [%] | inhibition [5] | inhibition [6]
1 | COc1ccccc1-c1nc2n(n1)C(c1ccc(Cl)cc1)C(C(N)=O)=C(C)N2 (configuration not stated) | 126% (inactive) | 89.8% (inactive) | 83.5% (inactive) | -4.36% (inactive) | 87.9 | 83.5 | -0.91% (inactive) | -3.61% (inactive)
2 | CC(C)(C)C1=Nn2c(nnc2-c2n[nH]c3c2CCC3)SC1 | 87% (inactive) | 97.3% (inactive) | 85.9% (inactive) | -4.71% (inactive) | 90.6 | 85.9 | -7.26% (inactive) | 4.68% (inactive)
3 | Cc1ccc2cc(CN(Cc3ccc(F)cc3)Cc3nnnn3C3CCCC3)c(=O)[nH]c2c1 | 100% (inactive) | 71.2% (inactive) | 78.7% (inactive) | 4.34% (inactive) | 74.4 | 78.7 | -4.19% (inactive) | 3.09% (inactive)
4 | COC(=O)CCC(=O)Nc1ccc(S(=O)(=O)N2CCCCCC2)cc1 | 103% (inactive) | 99.2% (inactive) | 100% (inactive) | 1.32% (inactive) | 98.8 | 100 | -1.69% (inactive) | 1.15% (inactive)
5 | COC(=O)c1ccccc1NC(=O)C1CCN(S(=O)(=O)c2cc(C)ccc2OC)CC1 | 78% (inactive) | 78.9% (inactive) | 79.1% (inactive) | -13.2% (inactive) | 92.3 | 79.1 | -11.1% (inactive) | 0.48% (inactive)
6 | CC(=O)Nc1nc2c(c3c1c(=O)oc1ccccc13)CC(C)CC2 (configuration not stated) | 123% (inactive) | 85.1% (inactive) | 92.1% (inactive) | 4.96% (inactive) | 87.1 | 92.1 | -1.04% (inactive) | -2.79% (inactive)
7 | CCn1c(SCC(=O)Nc2ccc3c(c2)OCO3)nnc1-c1ccccc1O | 96% (inactive) | 92% (inactive) | 101% (inactive) | 13.5% (inactive) | 87.2 | 101 | -1.69% (inactive) | -0.33% (inactive)
8 | COC(=O)CCC(NC(=O)c1cc(-c2ccc3c(c2)OCCO3)oc1C)C(=O)OC (configuration not stated) | 91% (inactive) | 74.8% (inactive) | 85.3% (inactive) | 3.48% (inactive) | 81.9 | 85.3 | -6.44% (inactive) | 0.81% (inactive)
9 | O=C(O)CSC1CC(=O)N(c2ccc(Cl)c(Cl)c2)C1=O (configuration not stated) | 104% (inactive) | 109% (inactive) | 98.8% (inactive) | 7.75% (inactive) | 91.1 | 98.8 | -8.38% (inactive) | 0.36% (inactive)
10 | CCCN1CCN(C(=O)Cn2cccc2C(=O)c2ccccc2)CC1 | 84% (inactive) | 99.9% (inactive) | 100% (inactive) | 17.8% (inactive) | 82.2 | 100 | -2.27% (inactive) | 1.27% (inactive)
11 | O=C(NCC1CCCO1)C1CCC(CNS(=O)(=O)c2ccccc2)CC1 (configuration not stated) | 101% (inactive) | 81.6% (inactive) | 90.3% (inactive) | 5.42% (inactive) | 84.8 | 90.3 | 1.95% (inactive) | -1.31% (inactive)
12 | CC(NC(=O)NC12CC3CC(CC(C3)C1)C2)C1CCCO1 (configuration not stated) | 80% (inactive) | 103% (inactive) | 103% (inactive) | 10.1% (inactive) | 93.4 | 103 | -3.7% (inactive) | 1.27% (inactive)
13 | CCSCc1nnc(SCC(=O)Nc2cccc(SC)c2)n1C | 66% (inactive) | 84.3% (inactive) | 90.3% (inactive) | -14.9% (inactive) | 105 | 90.3 | -6.58% (inactive) | -0.18% (inactive)
14 | CCOC(=O)CNC(=O)CSc1nc(N(C)C)nc(N2CCOCC2)n1 | 88% (inactive) | 98.1% (inactive) | 89.2% (inactive) | 2.04% (inactive) | 87.1 | 89.2 | -9.86% (inactive) | 6.45% (inactive)
15 | O=C(CCNNC(=O)c1ccncc1)NCc1ccccc1 | 72% (inactive) | 84.7% (inactive) | 93.5% (inactive) | 6.55% (inactive) | 87 | 93.5 | -7.53% (inactive) | -2.67% (inactive)
16 | Cn1nc(CC(=O)Nc2ccc(N3CCN(C(=O)OC(C)(C)C)CC3)cc2)c2ccccc2c1=O | 84% (inactive) | 9.25% (active) | 1.72% (active) | -3.22% (inactive) | 4.94 | 1.72 | -1.82% (inactive) | -4.26% (inactive)
17 | COc1ccc(CCNc2oc(COc3ccc(F)cc3)nc2C#N)cc1 | 164% (inactive) | 76.2% (inactive) | 93.7% (inactive) | 2.54% (inactive) | 91.1 | 93.7 | -4.73% (inactive) | 1.27% (inactive)
18 | COCCNC(=O)C(c1ccc(C)o1)N(Cc1cccs1)C(=O)c1snc(C(N)=O)c1N (configuration not stated) | 87% (inactive) | 86.8% (inactive) | 86.4% (inactive) | 0.375% (inactive) | 86 | 86.4 | 4% (inactive) | 12.7% (inactive)
19 | CS(=O)(=O)N1CCc2cc(S(=O)(=O)Nc3ccc4oc5c(c4c3)CCCC5)ccc21 | 76% (inactive) | 43.3% (inactive) | 88.9% (inactive) | -13.8% (inactive) | 103 | 88.9 | -2.47% (inactive) | 0% (inactive)
